Source: ChEMBL document CHEMBL4270645, “Structure-activity relationship study of hypoxia-activated prodrugs for proteoglycan-targeted chemotherapy in chondrosarcoma” (Eur J Med Chem, 2018)
The source made the active and inactive calls. The calls are words filed in the database; no cut-off is given here.

How the values were obtained:
[1] = target: Aggrecan core protein (Bos taurus) (UniProt P13608); test: Binding affinity to bovine articular cartilage aggrecan at 500 uM by SPR analysis
Procedure, shortened: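 Aggrecan immobilised on sensor chip, free sites blocked with 1 M ethanolamine pH 8.5. Primary screen as binding level at 500 µM analyte in HBS-P+ running buffer, 30 µL/min, 600 s association, 200 s dissociation. Response corrected against a flow cell without aggrecan; regeneration with 2 M NaCl, 150 s.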

Aggrecan core protein = Aggrecan core protein (Bos taurus, UniProt P13608); test: Binding affinity to bovine articular cartilage aggrecan by SPR analysis
Sequence of Aggrecan core protein (P13608 whole entry): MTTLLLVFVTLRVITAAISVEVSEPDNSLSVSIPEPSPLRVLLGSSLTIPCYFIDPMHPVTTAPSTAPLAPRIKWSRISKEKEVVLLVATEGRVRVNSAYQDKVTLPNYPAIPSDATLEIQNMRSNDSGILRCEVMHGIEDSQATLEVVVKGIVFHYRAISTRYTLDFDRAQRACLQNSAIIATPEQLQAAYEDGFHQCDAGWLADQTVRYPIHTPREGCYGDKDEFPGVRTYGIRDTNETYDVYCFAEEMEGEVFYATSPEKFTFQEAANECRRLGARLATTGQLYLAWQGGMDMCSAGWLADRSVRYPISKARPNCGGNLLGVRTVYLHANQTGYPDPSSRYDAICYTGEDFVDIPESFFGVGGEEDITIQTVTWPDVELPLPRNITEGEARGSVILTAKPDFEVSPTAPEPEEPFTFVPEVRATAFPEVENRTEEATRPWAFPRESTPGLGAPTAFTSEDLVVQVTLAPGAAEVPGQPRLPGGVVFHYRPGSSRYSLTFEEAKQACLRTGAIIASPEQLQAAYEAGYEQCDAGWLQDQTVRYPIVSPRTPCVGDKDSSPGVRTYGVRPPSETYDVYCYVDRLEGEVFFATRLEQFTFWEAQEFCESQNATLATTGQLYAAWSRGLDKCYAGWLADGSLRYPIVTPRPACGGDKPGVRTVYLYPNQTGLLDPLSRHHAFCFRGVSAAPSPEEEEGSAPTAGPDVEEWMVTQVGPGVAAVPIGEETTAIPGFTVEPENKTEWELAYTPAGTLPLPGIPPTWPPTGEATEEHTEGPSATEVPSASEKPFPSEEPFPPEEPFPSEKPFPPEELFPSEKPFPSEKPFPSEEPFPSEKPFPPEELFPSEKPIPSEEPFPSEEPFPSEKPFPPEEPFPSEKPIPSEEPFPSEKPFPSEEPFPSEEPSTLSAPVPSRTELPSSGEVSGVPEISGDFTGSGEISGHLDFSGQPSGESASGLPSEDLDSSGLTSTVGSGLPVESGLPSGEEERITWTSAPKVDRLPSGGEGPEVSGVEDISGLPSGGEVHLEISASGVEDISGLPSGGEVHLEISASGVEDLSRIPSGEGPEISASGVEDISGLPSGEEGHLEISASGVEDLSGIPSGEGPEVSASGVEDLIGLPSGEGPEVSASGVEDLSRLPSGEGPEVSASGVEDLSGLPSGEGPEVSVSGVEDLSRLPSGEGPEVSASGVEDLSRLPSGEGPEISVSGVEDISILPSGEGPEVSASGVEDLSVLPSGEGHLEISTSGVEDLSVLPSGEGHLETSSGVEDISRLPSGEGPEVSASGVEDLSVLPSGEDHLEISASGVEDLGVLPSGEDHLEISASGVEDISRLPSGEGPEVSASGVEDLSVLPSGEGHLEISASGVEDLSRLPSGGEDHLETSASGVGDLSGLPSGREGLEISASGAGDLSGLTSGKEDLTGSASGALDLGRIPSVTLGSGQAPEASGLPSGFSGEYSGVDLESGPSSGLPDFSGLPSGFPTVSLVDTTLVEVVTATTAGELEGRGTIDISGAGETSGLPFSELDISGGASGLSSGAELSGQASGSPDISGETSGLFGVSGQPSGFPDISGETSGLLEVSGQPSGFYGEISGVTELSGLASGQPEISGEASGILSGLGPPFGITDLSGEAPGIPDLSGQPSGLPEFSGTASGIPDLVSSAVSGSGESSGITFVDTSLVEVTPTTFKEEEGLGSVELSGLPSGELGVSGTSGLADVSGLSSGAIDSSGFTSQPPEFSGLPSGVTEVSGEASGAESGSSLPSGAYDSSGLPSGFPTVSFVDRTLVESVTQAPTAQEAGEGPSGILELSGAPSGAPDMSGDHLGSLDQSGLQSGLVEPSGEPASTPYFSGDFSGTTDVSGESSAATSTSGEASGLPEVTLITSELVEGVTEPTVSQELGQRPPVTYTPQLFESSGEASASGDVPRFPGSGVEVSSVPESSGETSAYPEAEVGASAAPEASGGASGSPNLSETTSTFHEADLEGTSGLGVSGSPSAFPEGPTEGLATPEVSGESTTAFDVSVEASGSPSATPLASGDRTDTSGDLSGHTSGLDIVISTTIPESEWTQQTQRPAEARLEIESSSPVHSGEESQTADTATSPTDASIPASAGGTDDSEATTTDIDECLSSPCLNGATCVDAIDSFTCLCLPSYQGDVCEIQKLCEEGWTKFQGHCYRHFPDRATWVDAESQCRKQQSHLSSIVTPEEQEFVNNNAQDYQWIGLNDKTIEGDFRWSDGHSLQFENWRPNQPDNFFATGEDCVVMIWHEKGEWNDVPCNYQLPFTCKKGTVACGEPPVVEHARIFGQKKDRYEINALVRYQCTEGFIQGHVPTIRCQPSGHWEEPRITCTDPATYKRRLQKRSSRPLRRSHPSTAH

H-EMC-SS [2] = test: Antiproliferative activity against human HEMC-SS cells treated for 24 hrs under normoxic condition followed by compound wash-out and incubated under normoxic condition for 48 hrs by alamar blue assay; assay type: cell-based
Procedure, shortened: (§1)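 HEMC-SS chondrosarcoma cells (DMEM/F12, 10% FCS, gentamicin) seeded 20.10^3/well, adhered overnight; drug dilution series added, final DMSO 0.5%. Exposed 24 h under normoxia (21% O2, 5% CO2, 37°C) or hypoxia (N2, O2<0.3%, 37°C), then washed with PBS and grown 48 h in normoxia. AlamarBlue viability; IC50 = 50% growth inhibition; at least triplicate, mean ± SD.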

H-EMC-SS [3] = test: Antiproliferative activity against human HEMC-SS cells treated for 24 hrs under hypoxic condition followed by compound wash-out and incubated under normoxic condition for 48 hrs by alamar blue assay; assay type: functional, cell-based; procedure, shortened: as §1
H-EMC-SS [4] = test: Selectivity index, ratio of IC50 for human HEMC-SS cells under normoxic condition to IC50 for human HEMC-SS cells under hypoxic condition; assay type: functional
[5] = Chemical stability in pH 7.4 sodium phosphate buffer assessed as drug metabolism at 17 uM at 37 degC after 24 hrs by RP-HPLC analysis; assay type: physicochemical; settings: read-out: Drug metabolism
Procedure, shortened: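 Prodrug at 17 µM in 10 mM sodium phosphate pH 7.4 with 0.13% DMSO, 37°C. Aliquots over 24 h run directly on C18 RP-HPLC (H2O/ACN gradient with 15 mM TFA). Remaining prodrug calculated from peak area at 322 nm.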

[6] = Stability in rabbit plasma at 37 degC after 24 hrs by 31P NMR analysis; assay type: ADME, cell-free, Oryctolagus cuniculus
Procedure, shortened: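 Heparinised rabbit blood centrifuged (4°C, 1300 g, 10 min) to give plasma. About 10 mg prodrug in 90 µL CH3CN plus 330 µL plasma, followed by 31P NMR at 37°C over 24 h; peak areas, average of two runs.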

[7] = Chemical stability in 3 equiv sodium dithionite/CH3CN,/cacodylate buffer at pH 7.4 at 37 degC after 24 hrs by 31P NMR analysis; assay type: physicochemical; settings: pH 7.4, 24 h
[8] = Prodrug activation in 3 equiv sodium dithionite/CH3CN,/cacodylate buffer at pH 7.4 assessed as bis(2-chloroethyl)phosphoramidate anion formation by measuring half life at 37 degC by 31P NMR analysis; assay type: physicochemical
Procedure, shortened: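 Incubation with 3 equiv sodium dithionite in CH3CN/0.1 M cacodylate buffer pH 7.4, probe at 37°C. 31P NMR spectra over 24 h against coaxial Ph3PO reference (26 ppm). Parent loss and phosphoramidate anion formation quantified from peak areas; average of two runs.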

[9] = Prodrug activation in pH 7.4 PBS buffer assessed as 15 to 25 ug/ml Escherichia coli nitroreductase-mediated bis(2-chloroethyl)phosphoramidate anion formation by measuring half life at 37 degC in presence of NADPH by RP-HPLC analysis; settings: isolated protein
Procedure, shortened: (§2)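 Recombinant E. coli nitroreductase (final 25 or 15 µg/mL) with prodrug 17 µM and NADPH 0.9 mM final, in 10 mM sodium phosphate pH 7.4, 37°C. Aliquots over 2 h run on C18 RP-HPLC; remaining prodrug from peak area at 322 nm. Enzyme-free NADPH controls run in parallel.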

[10] = Prodrug activation in pH 7.4 PBS buffer assessed as 25 ug/ml Escherichia coli nitroreductase-mediated corresponding phosphoramidate anion formation by measuring half life at 37 degC in presence of NADPH by RP-HPLC analysis; settings: isolated protein; procedure, shortened: as §2
[11] = Prodrug activation in pH 7.4 PBS buffer assessed as 15 ug/ml Escherichia coli nitroreductase-mediated corresponding phosphoramidate anion formation by measuring half life at 37 degC in presence of NADPH by RP-HPLC analysis; settings: isolated protein; procedure, shortened: as §2

Sequence of Aggrecan core protein (Bos taurus) (P13608 whole entry): as above

With `CC[N+](C)(C)CCCCCNP(=O)(OCc1cnc([N+](=O)[O-])n1C)N(CCCl)CCCl.[I-]` (stereo not drawn) the Activity [1] was “Active”, the Kd (Aggrecan core protein) was 3560 µM and the IC50 (H-EMC-SS [2]) was 15.8 µM. For the same compound, the IC50 (H-EMC-SS [3]) was 1.5 µM and the “Ratio IC50” value (H-EMC-SS [4]) was 11.
For `Cn1c(COP(=O)(NCCCC[N+](C)(C)Cc2ccccc2)N(CCCl)CCCl)cnc1[N+](=O)[O-].[I-]` (stereo not drawn), the Activity [1] was “Active”, the Kd (Aggrecan core protein) was 5270 µM and the IC50 (H-EMC-SS [2]) was 18 µM. The IC50 (H-EMC-SS [3]) was 1.8 µM and the “Ratio IC50” value (H-EMC-SS [4]) was 10.
In the case of `Cn1c(COP(=O)(NCCCCC[N+](C)(C)Cc2ccccc2)N(CCCl)CCCl)cnc1[N+](=O)[O-].[I-]` (stereo not drawn), the Activity [1] is reported as “Active”, the Kd (Aggrecan core protein) is reported as 2550 µM and the IC50 (H-EMC-SS [2]) is reported as 28.9 µM. The IC50 (H-EMC-SS [3]) was 2.8 µM and the “Ratio IC50” value (H-EMC-SS [4]) was 10.
With `Cn1c(COP(=O)(NCC[N+](C)(C)Cc2ccccc2)N(CCCl)CCCl)cnc1[N+](=O)[O-].[I-]` (stereo not drawn) the Activity [1] was “Active”, the Kd (Aggrecan core protein) was 2900 µM and the IC50 (H-EMC-SS [2]) was 6.4 µM. The IC50 (H-EMC-SS [3]) was 1.1 µM and the “Ratio IC50” value (H-EMC-SS [4]) was 6.
In the case of `CC[N+](C)(C)CCCCNP(=O)(OCc1cnc([N+](=O)[O-])n1C)N(CCCl)CCCl.[I-]` (stereo not drawn), the Activity [1] is reported as “Active”, the Kd (Aggrecan core protein) is reported as 2020 µM and the IC50 (H-EMC-SS [2]) is reported as 10.2 µM. For the same compound, the IC50 (H-EMC-SS [3]) was 1.5 µM and the “Ratio IC50” value (H-EMC-SS [4]) was 7.
With `CC[N+](C)(CCCNP(=O)(OCc1cnc([N+](=O)[O-])n1C)N(CCCl)CCCl)Cc1ccccc1.[I-]` (stereo not drawn) the IC50 (H-EMC-SS [2]) was 20.8 µM, the IC50 (H-EMC-SS [3]) was 2.1 µM and the “Ratio IC50” value (H-EMC-SS [4]) was 10.
With `Cn1c(COP(=O)(NCCC[N+](C)(C)Cc2ccccc2)N(CCCl)CCCl)cnc1[N+](=O)[O-].[I-]` (stereo not drawn) the Activity [1] was “Active”, the Kd (Aggrecan core protein) was 2990 µM and the IC50 (H-EMC-SS [2]) was 5.4 µM. For the same compound, the IC50 (H-EMC-SS [3]) was 0.4 µM and the “Ratio IC50” value (H-EMC-SS [4]) was 14.
For `CC[N+](CC)(CC)CCCNP(=O)(OCc1cnc([N+](=O)[O-])n1C)N(CCCl)CCCl.[I-]` (stereo not drawn), the Activity [1] was “Active”, the Kd (Aggrecan core protein) was 3490 µM and the IC50 (H-EMC-SS [2]) was 9.7 µM. For the same compound, the IC50 (H-EMC-SS [3]) was 1.4 µM and the “Ratio IC50” value (H-EMC-SS [4]) was 7.
For `Cn1c(COP(=O)(NCCCCC[N+](C)(C)C)N(CCCl)CCCl)cnc1[N+](=O)[O-].[I-]` (stereo not drawn), the Activity [1] was “Active”, the Kd (Aggrecan core protein) was 4220 µM and the IC50 (H-EMC-SS [2]) was 25.8 µM. The IC50 (H-EMC-SS [3]) was 2.4 µM and the “Ratio IC50” value (H-EMC-SS [4]) was 11.
For `CC[N+](C)(CCCCNP(=O)(OCc1cnc([N+](=O)[O-])n1C)N(CCCl)CCCl)Cc1ccccc1.[I-]` (stereo not drawn), the Activity [1] was “Active”, the Kd (Aggrecan core protein) was 2100 µM and the IC50 (H-EMC-SS [2]) was 40.7 µM. For the same compound, the IC50 (H-EMC-SS [3]) was 1.7 µM, the “Ratio IC50” value (H-EMC-SS [4]) was 24 and the degraded at 24 h, 17 µM [5] was less than 5%. The Stability [6] was “Stable”, the Stability [7] was “Stable” and the t1/2 [8] was less than 2 min. It also gave a t1/2 [9] of less than 1 min.
In the case of `Cn1c(COP(=O)(NCCBr)NCCBr)cnc1[N+](=O)[O-]` [EVOFOSFAMIDE], the IC50 (H-EMC-SS [2]) is reported as 2.9 µM, the IC50 (H-EMC-SS [3]) is reported as 0.13 µM and the “Ratio IC50” value (H-EMC-SS [4]) is reported as 23.
For `CC[N+](C)(CC)CCCCNP(=O)(OCc1cnc([N+](=O)[O-])n1C)N(CCCl)CCCl.[I-]` (stereo not drawn), the Activity [1] was “Active”, the Kd (Aggrecan core protein) was 4970 µM and the IC50 (H-EMC-SS [2]) was 13.4 µM. For the same compound, the IC50 (H-EMC-SS [3]) was 2.4 µM and the “Ratio IC50” value (H-EMC-SS [4]) was 6.
With `Cn1c(COP(=O)(NCCC[N+](C)(C)C)N(CCCl)CCCl)cnc1[N+](=O)[O-].[I-]` (stereo not drawn) the Activity [1] was “Active”, the Kd (Aggrecan core protein) was 1290 µM and the IC50 (H-EMC-SS [2]) was 29.3 µM. The IC50 (H-EMC-SS [3]) was 4.3 µM, the “Ratio IC50” value (H-EMC-SS [4]) was 7 and the t1/2 [10] was 5 min. It also gave a t1/2 [11] of 15 min.
In the case of `CC[N+](C)(CCCCCNP(=O)(OCc1cnc([N+](=O)[O-])n1C)N(CCCl)CCCl)Cc1ccccc1.[I-]` (stereo not drawn), the Activity [1] is reported as “Active”, the Kd (Aggrecan core protein) is reported as 3470 µM and the IC50 (H-EMC-SS [2]) is reported as 12.9 µM. The IC50 (H-EMC-SS [3]) was 0.8 µM and the “Ratio IC50” value (H-EMC-SS [4]) was 16.
